Measured values published in PMC9073091 (RSC Advances, 2019).
Where no end group is shown, it is not given here.

What was measured:
[1] = Pharmacokinetic study after subcutaneous administration; assay type: in vivo, Sprague-Dawley rats
Method in brief: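 Twelve Sprague-Dawley rats (6 female, 6 male; 200 ± 20 g) were housed SPF at 22 ± 2 °C on a 12 h light–dark cycle and fasted about 12 h. Each received a single subcutaneous dose of 10 mg kg−1. Orbital blood was taken into pre-acidified EDTA-K2 tubes at 0, 0.5, 1, 2, 3, 5, 10, 20, 30, 45 and 60 min and iced; plasma was spun and analysed by UHPLC-MS/MS (LLOQ 0.1 ng mL−1). Non-compartmental analysis; mean ± SD.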

[2] = Stability of SP in acidified rat plasma and blood; assay type: in vitro ADME
Method in brief: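 Blood was acidified with 0.3% perchloric acid. Low- and high-level samples (five replicates each) were held as follows: whole blood at 0 °C for 1 h; […] for 1 h before processing; extracts at 25 °C for 1 h; reconstituted samples in the autosampler at 4 °C for 24 h; plasma at −70 °C for 60 days; and three freeze–thaw cycles (−70 °C to ambient). Read-out was accuracy as deviation from nominal, with acceptance within 15%.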

[3] = Stability; assay type: in vitro ADME; conditions: rat
Method in brief: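 Rat blood was spiked at 150 ng mL−1 to compare three stabilisation factors. Anticoagulant (EDTA-K2 or heparin sodium) was tested at 25 °C and 0 °C. Protease inhibitors (pepstatin A, aprotinin, cOmplete cocktail, AEBSF) were tested at 25 °C. Acidification with H2SO4 or HClO4 (0.1–0.3%) was tested at 25 °C and 0 °C. Samples were taken before and at 2, 5, 10, 20, 30 and 60 min, precipitated with organic solvent, centrifuged and analysed by UHPLC-MS/MS. Half-lives were calculated.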

[4] = rats, subcutaneous 10 mg kg^−1, mean ± SD, n = 12

## GQTYTSG [SP, GQTYTSG]
[1]; rat, in vivo, sc, 10 mg/kg
  Tmax: 1.75 min
  half-life: < 10 min
[1]; [4]
  CL (apparent total plasma clearance): 17.9 ± 9.96 L/min
  Vz (total volume of distribution): 230 ± 118 L
[2]; blood, blood stability (0 °C for 1 h), 0.5 ng mL^−1
  Accuracy (stability): 114.4%
[2]; blood, blood stability (0 °C for 1 h), 300 ng mL^−1
  Accuracy (stability): 104.1%
[2]; plasma, auto-sampler stability (4 °C for 24 h), 0.25 ng mL^−1
  Accuracy (stability): 110.0%
[2]; plasma, auto-sampler stability (4 °C for 24 h), 150 ng mL^−1
  Accuracy (stability): 106.7%
[2]; plasma, freeze–thaw stability (three cycles), 0.25 ng mL^−1
  Accuracy (stability): 106.4%
[2]; plasma, freeze–thaw stability (three cycles), 150 ng mL^−1
  Accuracy (stability): 94.7%
[2]; plasma, long-term stability (−70 °C for 60 days), 0.25 ng mL^−1
  Accuracy (stability): 96.1%
[2]; plasma, long-term stability (−70 °C for 60 days), 150 ng mL^−1
  Accuracy (stability): 94.0%
[2]; plasma, post-preparation stability (25 °C for 1 h), 0.25 ng mL^−1
  Accuracy (stability): 90.8%
[2]; plasma, post-preparation stability (25 °C for 1 h), 150 ng mL^−1
  Accuracy (stability): 105.3%
[2]; plasma, short-term stability (0 °C for 1 h), 0.25 ng mL^−1
  Accuracy (stability): 96.4%
[2]; plasma, short-term stability (0 °C for 1 h), 150 ng mL^−1
  Accuracy (stability): 96.0%
[3]; half-life of SP in blood samples, blood acidified with 0.3% HClO4 (v/v), 0 °C
  half-life: > 350 min
[3]; half-life, 25 °C, in vitro
  half-life: < 10 min
[3]; whole blood, half-life of SP in blood samples, EDTA-K2 as anticoagulant, samples kept at 0 °C
  half-life: 11.5 ± 0.22 min
[3]; whole blood, half-life of SP in blood samples, blood acidified with 0.3% H2SO4 (v/v), 0 °C
  half-life: > 350 min
